Assay results from PMC6563393 (Molecular Imaging, 2019).
Each block holds one molecule with its values, some of them ahead of it.

Key:
[1] = Ex vivo biodistribution, H226 xenografts; type: in vivo, NSG mice; details: female, NSG, mouse, H226 tumor (xenograft), iv, 740 kBq, total radioactivity
Summary of the method: (§1)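 Female NSG mice (6–8 weeks) with subcutaneous xenografts got 740 kBq radiotracer in 200 µL iv. The radiotracer was reconstituted in saline with 5% DMSO and Tween 20, then diluted in saline. Mice were killed at 120 min (MDAMB231 also 60 min, plus a group coinjected with 50 µg unmodified peptide). Blood, tumour and tissues were weighed and gamma-counted with triplicate standards. %ID/g reported as mean ± SEM.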

[2] = Ex vivo biodistribution, normal tissues; type: in vivo, NSG mice; details: at all the time points (10, 60, 120 minutes); blocking dose had minimal effect
Summary of the method: (§2)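 Female NSG mice (6–8 weeks) bearing subcutaneous CHO/hPD-L1 and parental CHO tumours received radiotracer iv in saline (from 5% DMSO/Tween 20 stock). For blocking, it was coinjected with 50 µg unmodified peptide. Mice were dissected at 10, 60 and 120 min (n = 4 per time point). Blood, tumours and tissues were weighed and gamma-counted with triplicate radioactive standards. Values are %ID/g, mean ± SEM, compared by unpaired two-tailed t test.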

[3] = Ex vivo biodistribution, SUM149 xenografts; type: in vivo, NSG mice; details: female, NSG, mouse, SUM149 tumor (xenograft), iv, 740 kBq, total radioactivity
Summary of the method: as §1

hPD-L1 tumors = assay: Ex vivo biodistribution, hPD-L1 xenografts; type: in vivo, NSG mice; details: co-injected with 50 µg blocking dose of WL12
Summary of the method: as §2

[4] = Ex vivo biodistribution, hPD-L1 xenografts; type: in vivo, NSG mice; details: female, NSG, mouse, hPD-L1 tumor (xenograft), iv, 740 kBq, total radioactivity
Summary of the method: as §2

[5] = test system: hPD-L1, CHO, MDAMB231, SUM149, H226, and H1155 cells; assay: [^18F]FPy-WL12 in vitro uptake assay; type: cell-based; details: blocking with 1 µM unmodified WL12; 1 hour at 37°C
Summary of the method: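 Cells were lifted with non-enzymatic dissociation buffer. 1 × 10⁶ cells in PBS with 2 mM EDTA and 1% FBS were incubated with 1 µCi radiotracer for 1 h at 37°C, washed three times with cold PBS, and bound activity was gamma-counted. CHO-hPD-L1 cells were kept in F-12K/10% FBS with 2 mg/mL G418. SUM149 cells were grown in Ham's F-12/5% FBS with insulin and hydrocortisone. Runs were in triplicate, repeated three times.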

[6] = Ex vivo biodistribution, MDAMB231 xenografts; type: in vivo, NSG mice; details: female, NSG, mouse, MDAMB231 tumor (xenograft), iv, 740 kBq, total radioactivity
Summary of the method: as §1

[7] = target: recombinant human PD-L1(B7-H1)-His-tag protein (human) (UniProt Q9NZQ7); assay: AlphaScreen or HTRF
[8] = target: endogenous PD-L1 on MDAMB231 and H226 cells (human (endogenous in MDAMB231 and H226)) (UniProt Q9NZQ7)

Molecule: CCCC[C@H]1C(=O)N(C)[C@@H](CCCC)C(=O)N[C@@H](CCCNC(=O)c2ccc(F)nc2)C(=O)N[C@H](C(=O)NCC(N)=O)CSCC(=O)N[C@@H](Cc2ccc(O)cc2)C(=O)N(C)[C@@H](C)C(=O)N[C@@H](CC(N)=O)C(=O)N2CCC[C@H]2C(=O)N[C@@H](Cc2c[nH]cn2)C(=O)N[C@@H](CC(C)C)C(=O)N2C[C@H](O)C[C@H]2C(=O)N[C@@H](Cc2c[nH]c3ccccc23)C(=O)N[C@@H](CO)C(=O)N[C@@H](Cc2cn(C)c3ccccc23)C(=O)N1C [[^18F]FPy-WL12]
- tissue uptake at 2 h [1]: 2.77 ± 0.31 %ID/g
- accumulation in liver and kidneys [2]: high
- tissue uptake at 2 h [3]: 1.43 ± 0.11 %ID/g
- reduction in the uptake in hPD-L1 tumors by blocking dose (hPD-L1 tumors): 85%
- tissue uptake at 1 h [4]: 7.16 ± 1.67 %ID/g
- [^18F]FPy-WL12 uptake in cells coincubated with unmodified WL12 [5]: significantly reduced
- tissue uptake at 2 h [6]: 2.15 ± 0.1 %ID/g

- IC50 [7]: 26.4 nM
- Ki [7]: 12.3 nM
Molecule: WL12, PD-L1-binding peptide (14-amino acid cyclic peptide)

- tumor uptake in MDAMB231 xenografts at 120 minutes, ex vivo biodistribution [8]: 2.15 %ID/g
Molecule: [^18F]FPy-WL12, radiotracer (WL12 acylated with 6-[^18F]fluoronicotinate) (peptide)

- IC50 [7]: 31.7 nM
- Ki [7]: 14.8 nM
Molecule: ^19FPy-WL12, nonradioactive analog of the radiotracer (WL12 acylated with 6-fluoronicotinate) (peptide)
